# Results of several laboratories.
# Lines come from different studies, so protocols differ.
# PADI3: Protein-arginine deiminase type-3 (PADI3, Homo sapiens, UniProt Q9ULW8)
# KRAS G12C: GTPase KRas (KRAS, Homo sapiens, UniProt P01116, G12C)
# GAK: Cyclin-G-associated kinase (GAK, Homo sapiens, UniProt O14976)
# AMY2: Pancreatic alpha-amylase (AMY2, Sus scrofa, UniProt P00690)
# Maoa: Amine oxidase [flavin-containing] A (Maoa, Rattus norvegicus, UniProt P21396)
# Genome polyprotein protease: Genome polyprotein, protease (Hepatitis C virus genotype 1b, UniProt Q9WMX2)
Compound,target,test,conditions,quantity,value
N=C(CCl)NCCC[C@H](NC(=O)c1ccccc1)c1nn[nH]n1,PADI3,"enzyme activity, inhibitor",,kinact/KI,49.6 M⁻¹ s⁻¹
C=CC(=O)Nc1ccc(-c2noc([C@@]3(C)CCCc4sc(N)c(C#N)c43)n2)cc1,KRAS G12C,cell-free assay,,kinact,0.00011 s⁻¹
CCCOc1ccc(OC)c(F)c1C(=O)c1ccc(C(=O)N[C@@H]2CNC[C@H]2NC(=O)c2ccc3[nH]ncc3c2)cc1,"Serine/threonine-protein kinase MRCK beta (CDC42BPB, Homo sapiens, UniProt Q9Y5S2)","enzyme activity, inhibitor",0.75 µM,remaining activity,7%
Cc1ccc(C(=O)Nc2ccc(CN3CCN(C)CC3)c(C(F)(F)F)c2)cc1C#Cc1cnc2cccnn12,GAK,"enzyme activity, inhibitor",23.5 nM,remaining activity,73%
Cc1noc(NS(=O)(=O)c2ccc(N=NN(O)c3ccccc3)cc2)c1C,AMY2,"enzyme activity, inhibitor",240 µg/mL,inhibition,63.2%
NC(=O)[C@H](CCCN=C(N)N)NC(=O)c1ccccc1,PADI3,"enzyme activity, substrate",,Km,13900 µM
Cn1c2c(c3ccc(Cl)c(Cl)c31)C(C#N)C1(CCNCC1)NC2=O (racemic),"Serine/threonine-protein kinase DCLK1 (DCLK1, Homo sapiens, UniProt O15075)","thermal stability, DSF",10 µM,ΔTm,0.9 °C
NCc1ccc(C(F)(F)F)cc1,Maoa,"enzyme activity, substrate",pH 7.5,Km,194 µM
CC(C)(C)n1nnc([C@H](CCCNC(=N)CCl)NC(=O)c2ccc(-c3ccccc3)cc2)n1,PADI3,"enzyme activity, inhibitor",,kinact/KI,82.3 M⁻¹ s⁻¹
COc1cc(C=Cc2cc(-c3ccccc3)nc(O)n2)ccc1O,AMY2,"enzyme activity, inhibitor, absorbance",5 µg/mL,inhibition,76.3%
Fc1cccc(Nc2ccnc3ccc(C(F)(F)F)cc23)c1,GAK,"thermal stability, DSF",10 µM,ΔTm,4.3 °C
COc1cc(Nc2cnc(C#N)c(O[C@H](C)CN(C)C)n2)ncc1-c1cnn(C)c1,"Eukaryotic translation initiation factor 2-alpha kinase 3 (EIF2AK3, Homo sapiens, UniProt Q9NZJ5)","enzyme activity, inhibitor, radiometric",10 µM,remaining activity,93%
NCc1ccc(Br)cc1,Maoa,"enzyme activity, substrate",pH 7.5,Km,34 µM
CCN(O)N=Nc1ccc(S(=O)(=O)Nc2cc(C)on2)cc1,AMY2,"enzyme activity, inhibitor",20 µg/mL,inhibition,26.3%
Nc1ncnc2occ(-c3ccc(NC(=O)Nc4cc(C(F)(F)F)ccc4F)cc3)c12,"Cyclin-dependent kinase 4, with cyclin D1 (CDK4, Homo sapiens, UniProt P11802)","cell-free assay, inhibitor",20 µM,remaining signal,17%
COc1ccc(Nc2ccnc3ccc(C(F)(F)F)cc23)cc1OC,GAK,"thermal stability, DSF",10 µM,ΔTm,3.4 °C
Cc1cccc(N(O)N=Nc2ccc(S(=O)(=O)Nc3onc(C)c3C)cc2)c1,AMY2,"enzyme activity, inhibitor",120 µg/mL,inhibition,31.6%
N=C(CF)NCCC[C@H](NC(=O)c1ccccc1C(=O)O)c1nn[nH]n1,PADI3,"enzyme activity, inhibitor",,kinact/KI,63.3 M⁻¹ s⁻¹
CCCN(O)N=Nc1ccc(S(=O)(=O)Nc2nccs2)cc1,AMY2,"enzyme activity, inhibitor",240 µg/mL,inhibition,63.2%
Fc1cc(Nc2ccnc3ccc(C(F)(F)F)cc23)ccc1Cl,GAK,"thermal stability, DSF",10 µM,ΔTm,4.5 °C
COc1cc(C=CC(=O)CC(c2ccc([N+](=O)[O-])cc2)n2ccnc2)ccc1O (stereo not drawn),AMY2,"enzyme activity, inhibitor, absorbance",1.25 µg/mL,inhibition,52.7%
COc1cc(Nc2ccnc3ccc(C(C)(C)C)cc23)cc(OC)c1OC,GAK,"thermal stability, DSF",10 µM,ΔTm,5.2 °C
Cc1cc(NS(=O)(=O)c2ccc(N=NN(O)c3ccccc3)cc2)no1,AMY2,"enzyme activity, inhibitor",300 µg/mL,inhibition,73.7%
FC(F)(F)c1ccc2nccc(Nc3cccc(Br)c3)c2c1,GAK,"thermal stability, DSF",10 µM,ΔTm,3.8 °C
O=c1oc2c(O)c(O)cc3c(=O)oc4c(O)c(O)cc1c4c23,Genome polyprotein protease,"enzyme activity, inhibitor, fluorescence",,IC90,< 10 µM
C=CC(=O)Nc1cccc(-c2noc([C@@]3(C)CCCc4sc(N)c(C#N)c43)n2)c1,KRAS G12C,"cell-free assay, inhibitor",,kinact,0.000306 s⁻¹
CS(=O)(=O)c1ccc(Nc2ccnc3ccc(C(F)(F)F)cc23)cc1,GAK,"thermal stability, DSF",10 µM,ΔTm,0.2 °C
O=C1OC[C@H]2OC(O)[C@H](O)[C@@H](O)[C@@H]2OC(=O)c2cc(O)c(O)c(O)c2-c2c(O)c(O)c3oc(=O)c4c(c(O)c(O)c5oc(=O)c2c3c54)-c2c1cc(O)c(O)c2O (mixture of isomers),Genome polyprotein protease,"enzyme activity, inhibitor, fluorescence",,IC90,~1 µM
CC(C)(C)n1nnc([C@H](CCCNC(=N)CF)NC(=O)c2ccc(-c3ccccc3)cc2)n1,PADI3,"enzyme activity, inhibitor",,kinact/KI,11.7 M⁻¹ s⁻¹
O=C(O)CCC(=O)C(=O)O,"Lysine-specific demethylase 4D (KDM4D, Homo sapiens, UniProt Q6B0I6)","enzyme activity, substrate",,Km,6.9 µM
N=C(CCl)NCCC[C@H](NC(=O)c1ccc(-c2ccccc2)cc1)c1nn[nH]n1,PADI3,"enzyme activity, inhibitor",,kinact/KI,131 M⁻¹ s⁻¹
CCCN(O)N=Nc1ccc(S(=O)(=O)Nc2cc(C)on2)cc1,AMY2,"enzyme activity, inhibitor",20 µg/mL,inhibition,10.5%
COc1cc2nccc(Nc3cccc(C(C)=O)c3)c2cc1OC,GAK,"thermal stability, DSF",10 µM,ΔTm,1.3 °C
CC(C)(C)n1nnc([C@H](CCCNC(=N)CCl)NC(=O)c2ccccc2C(=O)O)n1,PADI3,"enzyme activity, inhibitor",,kinact/KI,292 M⁻¹ s⁻¹
CN1CCN(C(=O)c2ccc3cc(CCNc4ccnc5ccc(C#N)cc45)ccc3c2)CC1,"Cyclin-dependent kinase 19, with cyclin C (CDK19, Homo sapiens, UniProt Q9BWU1)","binding, TR-FRET",,kon,939000 M⁻¹ s⁻¹
Cc1ccc(N(O)N=Nc2ccc(S(=O)(=O)Nc3cc(C)on3)cc2)cc1,AMY2,"enzyme activity, inhibitor",60 µg/mL,inhibition,26.3%
FC(F)(F)c1ccc2nccc(Nc3ccc4c(c3)OCO4)c2c1,GAK,"thermal stability, DSF",10 µM,ΔTm,3.2 °C
CN(O)N=Nc1ccc(S(=O)(=O)Nc2nccs2)cc1,AMY2,"enzyme activity, inhibitor",120 µg/mL,inhibition,42.1%
COc1cc(C=Cc2cc(-c3ccc(N(C)C)cc3)nc(O)n2)ccc1O,AMY2,"enzyme activity, inhibitor, absorbance",5 µg/mL,inhibition,72.4%
